Data set [1] has as its system L1210. The data set is described as follows: Inhibition of synthesis of [5-3H]-uridine into RNA in L1210 cells. The note with it: l1210. In kind it is functional, cell-based, Mus musculus. The essentials: (§1)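 Actively growing L1210 cells in vitro. Incorporation of [5-3H]uridine into RNA, or [methyl-14C]thymidine into DNA, compared with untreated cells. IC50 is micromolar drug concentration giving 50% reduction in incorporation rate.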

Data set [2] deals with L1210. The data set is described as follows: Inhibition of synthesis of [methyl-14C] thymidine into DNA, in L1210 cells. It is filed as functional, cell-based, Mus musculus. As to conditions: l1210. The essentials: as §1
The species entered for a further data set is Bos taurus. Description: Thermal denaturation of calf thymus DNA measured as ΔTm. The note with it: cattle, in vitro.
Data set [3] relates to Mus musculus. The data set is described as follows: Antitumor activity measured as % increase in life span, for ip administration of compound and ip inoculation of B16 melanoma. In kind it is functional. The essentials: (§2)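 B16 brei (tumor weight/Hank's balanced salt solution 1:5, 0.2 mL) implanted sc or ip into groups of nine BDF1 mice on day 0. Drug given iv on day 1 (sc tumor) or ip on days 1, 5 and 9 (ip tumor), in 0.1 mL 5% v/v Me2SO-saline. Read-out is median survival time and %ILS versus untreated controls, excluding sixty-day survivors.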

Data set [4] has as its system L1210. The data set is described as follows: 50% Inhibition of growth of L1210 cells in culture. In kind it is functional, Mus musculus. The note with it: Mus musculus, L1210; read-out: ID50 (the source's name). The essentials: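 L1210 leukemia cells growing actively in culture; ID50 is drug concentration (nM) giving 50% inhibition of growth relative to untreated L1210 cells.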

Data set [5] is filed under the species Mus musculus. Description: Antitumor activity measured as optimal dose, against C26 colon carcinoma. It is filed as functional. The essentials:
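Primary colon C26 carcinoma cells (trypan blue excluding, 2.5 × 10^5 cells/mouse) implanted in CDF1 mice on day 0. Drug given ip on days 1, 5 and 9 in 0.1 mL 5% v/v Me2SO-saline. Optimal dose in […]; %ILS and 60-day survivors scored.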

The species entered for data set [6] is Mus musculus. The data set is described as follows: Antitumor activity measured as median survival time, against C26 colon carcinoma. In kind it is functional. The essentials: (§3)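 C26 primary colon carcinoma cells (trypan blue excluding, 2.5 × 10^5 cells/mouse) implanted in CDF1 mice on day 0. Drug given ip on days 1, 5 and 9 in 0.1 mL 5% v/v Me2SO-saline at optimal dose. Read-out is median survival time; %ILS is drug-treated over control, excluding survivors. Sixty-day survivors are counted.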

Data set [7] concerns Mus musculus. Description: Antitumor activity measured as % increase in life span, for iv administration of compound and sc inoculation of B16 melanoma.
In data set [8] the test system is P388/ADR. The data set is described as follows: Antitumor activity measured as Median survival time in days against P388/ADR, in ip implanted CDF1 mice, qd 1-9. It is filed as functional, Mus musculus. The essentials: (§4)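 P388/ADR leukemia, a P388/S subline made resistant to intercalators, implanted ip in CDF1 mice. Drug given ip daily on days 1-9 at optimal dose. Read-out is median survival time of tumor-bearing mice and %ILS of treated dying animals versus controls. Survivors beyond 60 days are counted; 10 mice per group.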

Data set [9] deals with L1210. The data set is described as follows: Optimal dose per injection, administered ip on days 1, 5, and 9, ip inoculation with 10E5 L1210 cells per CDF1 mouse on day 0. In kind it is functional. The essentials: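 CDF1 mice inoculated ip with 10^5 L1210 cells on day 0; drugs given ip on days 1, 5 and 9. Optimal dose in mg/kg per injection. %ILS is increase in median life span of treated dying mice over untreated tumor-bearing mice; survivors counted beyond 60 days, 9 per group.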

Another data set deals with B16. The data set is described as follows: In vitro 50% Growth inhibition of sensitive B16 cells. It is filed as functional, Mus musculus. As to conditions: Mus musculus, B16; read-out: ID50 (the source's name). The essentials: (§5)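 Actively growing tumor cells in vitro (actinomycin-resistant P388/ADR leukemia; sensitive B16 melanoma); ID50 is concentration (nM) needed for 50% growth inhibition.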

The test system of data set [10] is P388/ADR. Description: Antitumor activity against P388/ADR, in ip implanted CDF1 mice, treated ip, qd 1-9 measured as optimal dose. It is filed as functional, Mus musculus. The essentials: (§6)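 P388/ADR leukemia implanted ip in CDF1 mice; drugs given ip once daily on days 1-9. Optimal dose recorded alongside median survival time and % increase in median life span of treated dying mice versus controls; survivors counted as >60-day survivors per group of 10.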

Data set [11] deals with Mus musculus. Description: Antitumor activity measured as median survival time, for iv administration and sc inoculation of B16 melanoma.
Data set [12] has as its system Mus musculus. Description: Antitumor activity measured as median survival time, for ip administration and ip inoculation of B16 melanoma. In kind it is functional. The essentials: as §2
Data set [13] deals with P388/ADR. Description: In vitro 50% Growth inhibition of actinomycin resistant P388/ADR cells. In kind it is functional, Mus musculus. The note with it: Mus musculus, P388/ADR; read-out: ID50 (the source's name). The essentials: as §5
Data set [14] relates to P388/ADR. Description: Antitumor activity measured as %ILS against P388/ADR, in ip implanted CDF1 mice, qd 1-9. It is filed as functional, Mus musculus. The essentials:
as §4

The species named for data set [15] is Mus musculus. The data set is described as follows: percent increase in median life time (%ILS) measured in mice bearing leukemia L!210. It is filed as functional. The essentials:
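CDF1 mice inoculated ip with 10^5 L1210 cells on day 0. Drug given ip on days 1, 5 and 9 at the optimal dose in mg/kg per injection. %ILS is the increase in median life span of treated dying animals versus untreated tumor-bearing mice. Over-60-day survivors are counted; 9 mice per group.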

Data set [16] is filed under the species Mus musculus. Description: Antitumor activity measured as optimal dose, for B16 melanoma.
Data set [17] is filed under the species Mus musculus. The data set is described as follows: Antitumor activity measured as % increase in life span, against C26 colon carcinoma. It is filed as functional. The essentials: as §3
Data set [18] has as its system P388/ADR. The data set is described as follows: Antitumor activity measured as Median survival time in days against P388/ADR cells in ip implanted CDF1 mice, qd 1-9. In kind it is functional, Mus musculus. The essentials:
as §4

The test system of data set [19] is P388/ADR. The data set is described as follows: Antitumor activity against P388/ADR cells in ip implanted CDF1 mice, qd 1-9 measured as optimal dose. It is filed as functional, Mus musculus. The essentials: as §6
Data set [20] has as its system P388/ADR. The data set is described as follows: Antitumor activity measured as %ILS against P388/ADR cells in ip implanted CDF1 mice, qd 1-9. It is filed as functional, Mus musculus. The essentials: as §4

The ILS is how much longer treated animals lived than controls. Low values mean little gain in survival, high ones much gain in survival.

Structures are written as SMILES. pIC50: −log10 of the molar value.

Turning to `Cc1c2oc3c(C)c(OCC4CO4)cc(C(=O)N[C@@H]4C(=O)N[C@H](C(C)C)C(=O)N5CCC[C@H]5C(=O)N(C)CC(=O)N(C)[C@@H](C(C)C)C(=O)O[C@@H]4C)c3nc-2c(C(=O)N[C@@H]2C(=O)N[C@H](C(C)C)C(=O)N3CCC[C@H]3C(=O)N(C)CC(=O)N(C)[C@@H](C(C)C)C(=O)O[C@@H]2C)c(N)c1=O` (stereo in doubt), the pIC50 is 7.30 with L1210 [1] and 7.22 in the data set on L1210 [2]. Besides, the ΔTm in the data set listed under Bos taurus came out at 5.
As for `Cc1c2oc3c(C)c(OCC4CO4)cc(C(=O)N[C@@H]4C(=O)N[C@H](C(C)C)C(=O)N5CCC[C@H]5C(=O)N(C)CC(=O)N(C)[C@@H](C(C)C)C(=O)O[C@@H]4C)c3nc-2c(C(=O)N[C@@H]2C(=O)N[C@H](C(C)C)C(=O)N3CCC[C@H]3C(=O)N(C)CC(=O)N(C)[C@@H](C(C)C)C(=O)O[C@@H]2C)c(N)c1=O` (stereo in doubt; 3b), the ILS is on record as 105% in the data set with Mus musculus [3]; 64% in the data set on Mus musculus [7]; 344% in the data set on P388/ADR [14]; 186% in the data set listed under Mus musculus [15]; 64% in the data set listed under Mus musculus [17]. The pIC50 in the data set on L1210 [4] is 7.54; in the data set with B16, 8.60; with P388/ADR [13], 7.10. Besides, the Dose in the data set filed under Mus musculus [5] was 0.6 mg/kg; in the data set with L1210 [9], 0.05 mg/kg; in the data set on P388/ADR [10], 0.65 mg/kg; in the data set listed under Mus musculus [16] it was 1 mg/kg. Also, the MST worked out at 36 days in the data set filed under Mus musculus [6], 40 days in the data set on P388/ADR [8], 54 days with Mus musculus [11] and 39 days in the data set on Mus musculus [12].
In the data set with P388/ADR [18], `CO[C@@]12[C@H](COC(N)=O)C3=C(C(=O)C(C)=C(N)C3=O)N1C[C@@H]1N[C@@H]12` [MITOMYCIN] showed an MST of 45 days. This compound also displayed a Dose in the data set with P388/ADR [19] of 1 mg/kg. The compound further registered an ILS in the data set on P388/ADR [20] of 400%.

Values taken from ChEMBL document CHEMBL1124173, “Enantiomers of 7-(2,3-epoxypropoxy)actinomycin D as dual-action DNA-acting antitumor agents” (J Med Chem, 1988).
